Screening data: PubChem BioAssay, several laboratories
PAD4 FP inh = blocks human protein arginine deiminase 4; hit rate 0.41% among 330,000; Q9UM07; inhibition, % at 6.36 µM; recombinant PAD4, RCA probe fluorescence polarization;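 active means percent inhibition above a cutoff equal to the mean of all tested compounds plus 3 SD, cut at about 15% in these data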
Apaf-1 inh = human Apaf-1 inhibition | reconstituted apoptosome caspase-3 activity, DEVD-Rh110 fluorescence | inhibition, % at 20 µM | hit rate 0.71% among 330,000 | AID 489030; active means inhibition of at least 40% at 20 µM
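Material: reconstituted apoptosome with Apaf-1, cytochrome c, caspase-9, procaspase-3, dATP; medium: pH 7.5 Hepes buffer with CHAPS, BSA, DTT; also added: cytochrome c and DEVD-Rh110 substrate; timing: 30 min plus 50 min, RT; signal: Rh110 fluorescence intensity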
SUMO HTRF inh = inhibitors of human SUMOylation (UBC9) | P63279 | HTRF SUMOylation assay, SAE1/SAE2 + UBC9, in vitro | inhibition, % at 35 µM | hit rate 0.36% among 290,000 | AID 2006; in the data active means inhibition above about 50%, passing the limit was not always enough; inconclusive means no clear call, values can overlap the other calls
Target sequence (P63279 whole entry, looked up): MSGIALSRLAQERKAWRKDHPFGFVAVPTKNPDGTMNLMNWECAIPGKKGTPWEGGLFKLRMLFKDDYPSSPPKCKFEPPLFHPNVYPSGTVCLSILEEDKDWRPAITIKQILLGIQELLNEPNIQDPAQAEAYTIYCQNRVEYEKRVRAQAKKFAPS
GSTO1 inh = counter-screen for RBBP9 inhibitors: inhibitors of human GSTO1. P78417. recombinant GSTO1, activity-based probe fluorescence polarization. inhibition, % at 5.96 µM. hit rate 1.1% among 300,000. AID 1974;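 active means inhibition above the campaign mean inhibition plus 3 SD, cut at about 35% in these data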
Target sequence (P78417 whole entry, looked up): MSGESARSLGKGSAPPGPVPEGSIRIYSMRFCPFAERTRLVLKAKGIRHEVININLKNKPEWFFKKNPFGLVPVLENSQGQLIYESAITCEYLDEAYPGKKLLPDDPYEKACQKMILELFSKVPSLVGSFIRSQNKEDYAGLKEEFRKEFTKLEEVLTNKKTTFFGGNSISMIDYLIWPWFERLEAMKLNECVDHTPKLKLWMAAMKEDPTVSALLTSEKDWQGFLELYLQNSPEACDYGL
Rin1-Abl PPI inh = human Rin1-Abl interaction inhibition; AID 588664; P00519+Q13671; hit rate 0.4% among 360,000; TR-FRET Rin1/Abl binding, biochemical; inhibition, % at 7.35 µM; in the data active means inhibition above about 5%, passing the limit was not always enough
UBC13 inh = human UBC13 polyubiquitination inhibition; hit rate 0.47% among 330,000; UBC13 polyubiquitin chain formation, TR-FRET; P61088; inhibition, % at 20 µM; in the data active means inhibition above about 45%, passing the limit was not always enough; inconclusive means no clear call, values can overlap the other calls
Rin1 Abl conf = Rin1-Abl interaction inhibition confirmation | hit rate 49% among 1,300 | shares compounds with Rin1-Abl PPI inh | inhibition, % at 7.35 µM | TR-FRET Rin1-Abl binding, purified proteins
GFP quencher = counter-screen for Rin1-Abl inhibitors: GFP fluorescence quenchers; shares compounds with Rin1-Abl PPI inh; inhibitors/quenchers counterscreen; inhibition, % at 6.75 µM; hit rate 8.5% among 1,300;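 further: ABL1-eGFP fusion protein alone without its partner RIN1-SBP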
A number is an active result; - = inactive; ? = inconclusive; . = not tested or not shown. Most compounds without a hit are left out; they make up all but 2.2% or so of the library. Unless noted, no stated cut-off is given here; in the data, active means inhibition above about 6.5%; inactive means the rest.

SMILES | PAD4 FP inh | Apaf-1 inh | SUMO HTRF inh | GSTO1 inh | Rin1-Abl PPI inh | UBC13 inh | Rin1 Abl conf | GFP quencher
Cc1ccc(-c2nnc(N3CCN(C(=O)c4ccco4)CC3)c3ccccc23)cc1 | - | - | - | - | 13.2 | - | 7.9 | -
O=S(=O)(c1cccc(-n2cnnn2)c1)N1CCOCC1 | - | - | - | - | 8.9 | - | - | -
CCOC(=O)C1=C(C)Nc2nnnn2C1c1ccc(OC)c(Br)c1 (configuration not stated) | - | - | - | - | 10.7 | - | - | -
Cc1nc2ccccc2n1S(=O)(=O)c1cc(C(=O)O)ccc1Cl | - | - | - | - | 8.3 | - | - | -
NS(=O)(=O)c1ccc(NC(=O)COc2ncnc3c2cnn3-c2ccccc2)cc1 | - | - | - | - | 5.5 | - | - | -
Cc1ccc(S(=O)(=O)NCCC(=O)NCC(c2cccs2)N2CCOCC2)cc1 (configuration not stated) | - | - | . | - | - | - | . | .
CC(=Nc1ccccc1)C1=C(O)C(CC(C)C)NC1=O (configuration not stated) | . | . | . | . | - | . | . | .
CCOc1ccc(C(=O)Nc2nnc(C(C)C)s2)cc1OCC | - | - | - | - | 7.8 | - | - | -
CS(=O)(=O)c1ccc(Nc2nc(C(N)c3ccccc3Cl)cs2)cc1 (configuration not stated) | . | . | . | . | - | . | . | .
CCN(CC)S(=O)(=O)c1ccc2c(c1)c(=O)c(C(=O)NCCc1ccc(OC)c(OC)c1)cn2C | . | - | - | . | - | - | . | .
COc1cc(NC(=S)NCCCN2CCOCC2)cc(OC)c1OC | - | - | - | - | - | - | . | .
O=C1CSC(c2cccc(O)c2)N1Cc1ccccc1 (configuration not stated) | - | - | - | - | - | - | . | .
CC1(C(=O)NCc2ccccc2Br)CCN1Cc1ccc(-c2ccccc2)o1 (configuration not stated) | . | . | . | . | - | . | . | .
CCCS(=O)(=O)N1CCN(Cc2ccccc2[N+](=O)[O-])CC1 | - | - | - | - | 9.5 | - | - | -
CCOC(=O)c1sc(Nc2ccc(OCC)cc2)nc1C | - | - | - | - | - | - | . | .
O=C(Cc1ccc(Br)cc1)NC1CCCc2ccccc21 (configuration not stated) | - | - | - | - | - | - | . | .
O=C(c1ccc(F)cc1)N1CCC(C(=O)N2CCN(S(=O)(=O)c3cccc([N+](=O)[O-])c3)CC2)CC1 | - | - | . | - | - | - | . | .
COc1ccc(OCc2nc3ccc(S(=O)(=O)Nc4ccccc4Cl)cc3[nH]2)cc1 | - | - | - | - | - | - | . | .
Cc1ccc(Cl)cc1N1C(=O)CC(C)(C)CC1=O | - | - | - | - | 7.2 | - | - | -
Cc1cccc(NC(=O)CNC(=O)[C@H]2O[C@@H](n3cnc4c(N)ncnc43)[C@H](O)[C@@H]2O)c1C | . | . | . | . | - | . | . | .
COc1ccc(S(=O)(=O)NC(C)C(=O)NCc2cccnc2)cc1OC (configuration not stated) | - | - | - | - | 8.4 | - | - | -
Cc1cc(C(=O)N/N=C2\CCCc3ccccc32)c(C)o1 | - | - | - | - | 11 | - | - | -
Cc1ccc(S(=O)(=O)c2c(N)n(CCC(C)C)c3nc4ccccc4nc23)cc1 | - | - | - | - | - | - | . | .
O=C(COC(=O)[C@H](Cc1ccccc1)NC(=O)c1ccco1)Nc1ccccc1OC(F)F | - | - | . | . | - | - | . | .
CSc1ccccc1NC(=O)CN(C)C(=O)CNC(=O)c1ccc(Oc2ccccc2)cc1 | . | . | . | . | - | . | . | .
COc1ccc(C(O)c2nc(-c3cccs3)cs2)cc1 (configuration not stated) | . | . | . | . | - | . | . | .
CNc1ncnc2c1ncn2[C@H]1CN(Cc2ccc(-c3ccccc3)cc2)C[C@@H](CO)O1 | . | . | . | . | 9.7 | . | 13 | -
COc1ccc(C2c3c(ncn(CCCO)c3=N)Oc3ccc4ccccc4c32)cc1OC (configuration not stated) | - | - | - | - | - | - | . | .
Cc1ccc2[nH]c(=O)c(C3C(C#N)=C(N)Oc4c3ccc3cccnc43)cc2c1 (configuration not stated) | - | - | - | - | 9.8 | - | - | -
CCCCNS(=O)(=O)c1cccc(NC(=O)[C@@H]2O[C@H](CO)[C@@H](O)[C@H]2O)c1 | . | . | . | . | - | . | . | .
